The source made the active and inactive calls. The calls are words filed in the database; no cut-off is given here.
Columns and labels:
Rattus norvegicus [1] = test: Antiinflammatory activity in Wistar albino rat assessed as inhibition of carrageenan-induced paw edema at 0.029 mmol/kg, po dosed 1 hr before carrageenan challenge measured 1 hr post carrageenan-induced inflammation; assay type: functional
Method in brief: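 Wistar albino rats of both sexes, 120–150 g, six per group, food withdrawn the day before. Given orally 0.029 mmol/kg in saline with a few drops of Tween 80, by stomach tube, 1 h before subplantar s.c. carrageenan (0.1 ml of 1%) into the right hind paw. Paw thickness measured at 1, 2, 3 and 4 h against baseline. % inhibition = 100 × (1 − Vt/Vc).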

Rattus norvegicus [2] = test: Gastrointestinal toxicity in Wistar albino rat assessed as incidence of stomach ulceration at 0.029 mmol/kg, po; assay type: organism-based; conditions: in vivo
Method in brief: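 Rats given single oral dose suspended in saline with few drops Tween 80 (groups of 6); killed under deep ether anaesthesia 5 h after treatment; stomach opened along greater curvature and examined for lesions or bleeding; ulceration expressed as number of rats affected per group.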

Mus musculus [3] = test: Analgesic activity in Swiss albino mouse assessed as inhibition of acetic acid-induced writhing at 0.029 mmol/kg. po dosed 1 hr before acetic acid challenge and measured during 30 mins post acetic acid challenge; assay type: functional
Method in brief: (§1)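 Swiss albino mice of either sex, 18–22 g, six per group. Oral suspension at 0.029 mmol/kg given 1 h before 0.3 ml of 1% acetic acid i.p. Contractions counted for 30 min, starting 5 min after injection. % protection = (n − n')/n × 100 against control writhing. Potency% = % inhibition of test / % inhibition of indomethacin × 100. Mean ± SEM, ANOVA with post hoc test.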

Rattus norvegicus [4] = test: Gastrointestinal toxicity in Wistar albino rat assessed as incidence of stomach ulceration at 0.029 mmol/kg, po followed by another two compound doses in second and third days measured on fourth day post dose by acute ulcerogenicity study; assay type: organism-based; conditions: in vivo
Method in brief: (§2)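 Adult Wistar rats of both sexes, 120–150 g, groups of 6, fasted 20 h; oral dose suspended in 1% Tween (vehicle group 1% Tween); fasted 2 h, fed 2 h, fasted 20 h; further doses on days 2 and 3. Scored: % incidence/10, mean ulcers per rat, mean severity score; ulcer index = sum of the three.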

Rattus norvegicus [5] = test: Gastrointestinal toxicity in Wistar albino rat assessed as stomach ulcer index at 0.029 mmol/kg, po followed by another two compound doses in second and third days measured on fourth day post dose by acute ulcerogenicity study; assay type: organism-based; conditions: in vivo; method in brief: as §2
Rattus norvegicus [6] = test: Antiinflammatory activity in Wistar albino rat assessed as inhibition of carrageenan-induced paw edema at 0.029 mmol/kg, po dosed 1 hr before carrageenan challenge measured 2 hrs post carrageenan-induced inflammation
Rattus norvegicus [7] = test: Antiinflammatory activity in Wistar albino rat assessed as inhibition of carrageenan-induced paw edema at 0.029 mmol/kg, po dosed 1 hr before carrageenan challenge measured 3 hrs post carrageenan-induced inflammation
Rattus norvegicus [8] = test: Antiinflammatory activity in Wistar albino rat assessed as inhibition of carrageenan-induced paw edema at 0.029 mmol/kg, po dosed 1 hr before carrageenan challenge measured 4 hrs post carrageenan-induced inflammation
Rattus norvegicus [9] = test: Antiinflammatory activity in Wistar albino rat assessed as inhibition of carrageenan-induced paw edema at 1 mg/kg, po dosed 1 hr before carrageenan challenge measured after carrageenan-induced inflammation; assay type: functional
Method in brief: (§3)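 Rat carrageenan paw oedema, six animals per group. Oral doses of 1, 2, 4 and 6 mg/kg in saline/Tween 80 given 1 h before 0.1 ml of 1% carrageenan s.c. into the right hind paw. Oedema measured as thickness increase over baseline. % inhibition = 100 × (1 − Vt/Vc). IC50 derived from the dose–response and reported in mg/kg and µmol/kg.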

Rattus norvegicus [10] = test: Antiinflammatory activity in Wistar albino rat assessed as inhibition of carrageenan-induced paw edema at 2 mg/kg, po dosed 1 hr before carrageenan challenge measured after carrageenan-induced inflammation; assay type: functional; method in brief: as §3
Rattus norvegicus [11] = test: Antiinflammatory activity in Wistar albino rat assessed as inhibition of carrageenan-induced paw edema at 4 mg/kg, po dosed 1 hr before carrageenan challenge measured after carrageenan-induced inflammation; assay type: functional; method in brief: as §3
Rattus norvegicus [12] = test: Antiinflammatory activity in Wistar albino rat assessed as inhibition of carrageenan-induced paw edema at 6 mg/kg, po dosed 1 hr before carrageenan challenge measured after carrageenan-induced inflammation; assay type: functional; method in brief: as §3
Rattus norvegicus [13] = test: Antiinflammatory activity in po dosed Wistar albino rat assessed as inhibition of carrageenan-induced paw edema dosed 1 hr before carrageenan challenge measured after carrageenan-induced inflammation; assay type: functional, organism-based; method in brief: as §3
Mus musculus [14] = test: Analgesic activity in Swiss albino mouse assessed as inhibition of acetic acid-induced writhing at 0.029 mmol/kg. po dosed 1 hr before acetic acid challenge and measured during 30 mins post acetic acid challenge relative to indomethacin; assay type: functional; conditions: read-out: INH; method in brief: as §1
[15] = Lipophilicity, log P of the compound; assay type: physicochemical; conditions: octanol/water
Homo sapiens = species: Homo sapiens; test: Selectivity index, ratio of inhibition of COX1 to inhibition of COX2 by Cayman's COX activity assay
Method in brief: (§4)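 COX peroxidase activity measured with a commercial COX activity assay kit (Kulmacz and Lands method), per manufacturer's instructions; % inhibition of COX-1 and COX-2 determined, selectivity expressed as ratio of COX-1 to COX-2 % inhibition.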

[16] = biological target: Prostaglandin G/H synthase 1 (Homo sapiens) (UniProt P23219); test: Inhibition of COX1 by Cayman's COX activity assay; method in brief: as §4
Chain of Prostaglandin G/H synthase 1 (Homo sapiens) (P23219 whole entry): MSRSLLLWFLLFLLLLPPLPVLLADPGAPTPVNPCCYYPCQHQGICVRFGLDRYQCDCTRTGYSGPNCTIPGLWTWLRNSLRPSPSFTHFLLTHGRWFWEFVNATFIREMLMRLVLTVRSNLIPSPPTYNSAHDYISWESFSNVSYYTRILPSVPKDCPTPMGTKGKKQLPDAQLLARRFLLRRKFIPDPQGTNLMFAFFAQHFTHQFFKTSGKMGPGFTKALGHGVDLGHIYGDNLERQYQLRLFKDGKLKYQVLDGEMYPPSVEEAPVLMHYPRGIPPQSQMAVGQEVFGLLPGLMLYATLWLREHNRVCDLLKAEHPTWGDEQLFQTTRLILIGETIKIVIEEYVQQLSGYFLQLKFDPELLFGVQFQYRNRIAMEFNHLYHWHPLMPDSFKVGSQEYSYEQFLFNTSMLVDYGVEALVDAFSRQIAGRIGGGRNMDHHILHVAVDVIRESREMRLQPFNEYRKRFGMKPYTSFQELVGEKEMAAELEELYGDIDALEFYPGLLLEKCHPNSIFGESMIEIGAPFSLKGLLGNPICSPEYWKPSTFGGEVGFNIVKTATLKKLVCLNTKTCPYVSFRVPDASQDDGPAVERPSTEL

Row | Structure (SMILES) | inhibition in vivo at 29 µmol/kg (Rattus norvegicus [1]) [%] | Activity (Rattus norvegicus [2]) | inhibition in vivo at 29 µmol/kg (Mus musculus [3]) [%] | Activity (Rattus norvegicus [4]) [%] | UI (Rattus norvegicus [5]) | inhibition in vivo at 29 µmol/kg (Rattus norvegicus [6]) [%] | inhibition in vivo at 29 µmol/kg (Rattus norvegicus [7]) [%] | inhibition in vivo at 29 µmol/kg (Rattus norvegicus [8]) [%] | inhibition in vivo at 1 mg/kg (Rattus norvegicus [9]) [%] | inhibition in vivo at 2 mg/kg (Rattus norvegicus [10]) [%] | inhibition in vivo at 4 mg/kg (Rattus norvegicus [11]) [%] | inhibition in vivo at 6 mg/kg (Rattus norvegicus [12]) [%] | IC50 (Rattus norvegicus [13]) [µmol/kg] | writhing inhibition relative to indomethacin (potency %) at 29 µmol/kg (Mus musculus [14]) [%] | logP [15] | Ratio (Homo sapiens) | inhibition [16]
1 | COc1ccc2c(c1)c(CC(=O)O)c(C)n2C(=O)c1ccc(Cl)cc1 [INDOMETHACIN] | 57 | Toxic | 66.1 | 10 | 14.73 | 39 | 47 | 51 |  |  |  |  |  |  |  |  | 
2 | CCOC(=O)Cc1nc2c(c(=O)[nH]1)C1CCCN1C(=O)N2c1ccccc1 (stereo not drawn) | 81 | Non-toxic | 70.8 | 5 | 7 | 80 | 90 | 89 | 12 | 32 | 60 | 64 | 11 | 107 | 1.53 |  | 
3 | O=C(O)Cc1nc2c(c(=O)[nH]1)C1CCCN1C(=O)N2c1ccccc1 (stereo not drawn) | 77 | Toxic | 57.6 | 8.33 | 10.49 | 70 | 72 | 80 | 20 | 40 | 64 | 74 | 10 | 87.2 | 0.749 |  | 
4 | COc1ccc(/C=N/NC(=O)c2nc3c(c(=O)[nH]2)C2CCCN2C(=O)N3c2ccccc2)cc1 (stereo not drawn) | 51 | Non-toxic | 71.8 |  |  | 21 | 44 | 47 |  |  |  |  |  | 109 | 2.76 |  | 
5 | Cc1ccc(-c2cc(C(F)(F)F)nn2-c2ccc(S(N)(=O)=O)cc2)cc1 [CELECOXIB] | 54 | Toxic |  | 6.66 | 11.13 | 34 | 47 | 48 |  |  |  |  |  |  |  |  | 
6 | Cc1c(NC(=O)c2nc3c(c(=O)[nH]2)C2CCCN2C(=O)N3c2ccccc2)c(=O)n(-c2ccccc2)n1C (stereo not drawn) | 78 | Non-toxic | 63.3 | 5 | 7.16 | 68 | 78 | 83 | 30 | 48 | 78 | 77 | 6 | 95.7 | 2.09 | 1.3 | Active
7 | O=C(N/N=C/c1ccccc1)c1nc2c(c(=O)[nH]1)C1CCCN1C(=O)N2c1ccccc1 (stereo not drawn) | 68 | Toxic | 57.6 |  |  | 41 | 53 | 50 |  |  |  |  |  | 87.2 | 3.35 |  | 
8 | Cc1cc(=O)n(C(=O)c2nc3c(c(=O)[nH]2)C2CCCN2C(=O)N3c2ccccc2)[nH]1 (stereo not drawn) | 57 | Non-toxic | 61 |  |  | 34 | 57 | 62 |  |  |  |  |  | 92.2 | 0.772 |  | 
9 | COc1ccc(/C=N/NC(=O)c2nc3c(c(=O)[nH]2)C2CCCN2C(=O)N3c2ccccc2)cc1O (stereo not drawn) | 18 | Non-toxic | 43.8 |  |  | 15 | 46 | 46 |  |  |  |  |  | 66.2 | 2.42 |  | 
10 | CCOC(=O)C/C(C)=N/NC(=O)c1nc2c(c(=O)[nH]1)C1CCCN1C(=O)N2c1ccccc1 (stereo not drawn) | 45 | Non-toxic | 1.17 |  |  | 41 | 47 | 52 |  |  |  |  |  | 1.77 | 1.28 |  | 
11 | CCOC(=O)c1nc2c(c(=O)[nH]1)C1CCCN1C(=O)N2c1ccccc1 (stereo not drawn) | 71 | Non-toxic | 29.4 |  |  | 67 | 68 | 66 |  |  |  |  |  | 44.5 | 2.02 |  | 
12 | Cc1cc(-c2ccccc2)nn1C(=O)c1nc2c(c(=O)[nH]1)C1CCCN1C(=O)N2c1ccccc1 (stereo not drawn) | 78 | Non-toxic | 39.6 | 6.66 | 10.94 | 65 | 59 | 62 | 20 | 45 | 65 | 60 | 8 | 59.8 | 3.7 | 1.02 | Active
13 | Cc1cc(C)n(C(=O)c2nc3c(c(=O)[nH]2)C2CCCN2C(=O)N3c2ccccc2)n1 (stereo not drawn) | 58 | Non-toxic | 62.1 |  |  | 57 | 65 | 67 |  |  |  |  |  | 94 | 1.46 |  | 
14 | NNC(=O)c1nc2c(c(=O)[nH]1)C1CCCN1C(=O)N2c1ccccc1 (stereo not drawn) | 56 | Toxic | 32.2 |  |  | 45 | 50 | 56 |  |  |  |  |  | 48.7 | -0.487 |  | 

— ChEMBL document CHEMBL2062401, “New pyrimido[5,4-e]pyrrolo[1,2-c]pyrimidines: synthesis, 2D-QSAR, anti-inflammatory, analgesic and ulcerogenicity studies” (Eur J Med Chem, 2012)
